According to ChEMBL document CHEMBL2331196, “Solvent Selection for Insoluble Ligands, a Challenge for Biological Assay Development: A TNF-α/SPD304 Study” (ACS Med Chem Lett, 2013):
≈ marks a conversion by molar mass, not a printed value.

What was measured:
Format in all cases: physicochemical
[1] = Solubility of the compound in 10 % PEG5000 by UV/visible spectroscopy
In short: (§1)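 The compound was diluted from a 10 mM aqueous stock of its HCl salt into 10 mM citrate-phosphate buffer, pH 6.5, containing the organic solvent at the stated % (v/v). Samples were centrifuged, and soluble material was read by UV absorbance at 252 nm. The pellet was resuspended in pure solvent and read as a check. Values are the mean of four independent measurements.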

[2] = Solubility of the compound in citrate-phosphate buffer at pH 6.5
In short: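 The compound was diluted from a 10 mM aqueous stock (pH about 1) into 10 mM citrate-phosphate buffer, pH 6.5, with no organic cosolvent. After centrifugation, soluble material was quantified by UV absorbance at 252 nm. The resuspended precipitate was also measured. Values are the mean of four independent measurements.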

[3] = Solubility of the compound in 5 % MeOH by UV/visible spectroscopy; in short: as §1
[4] = Solubility of the compound in 10 % DMF by UV/visible spectroscopy; in short: as §1
[5] = Solubility of the compound in 5 % DMSO by UV/visible spectroscopy; in short: as §1
[6] = Solubility of the compound in 2.5 % MeOH by UV/visible spectroscopy; in short: as §1
[7] = Solubility of the compound in 2.5 % DMF by UV/visible spectroscopy; in short: as §1
[8] = Solubility of the compound in 2.5 % glycerol by UV/visible spectroscopy; in short: as §1
[9] = Solubility of the compound in 5 % PEG5000 by UV/visible spectroscopy; in short: as §1
[10] = Solubility of the compound in 2.5 % DMSO by UV/visible spectroscopy; in short: as §1
[11] = Solubility of the compound in 5 % DMF by UV/visible spectroscopy; in short: as §1
[12] = Solubility of the compound in 10 % DMSO by UV/visible spectroscopy; in short: as §1
[13] = Solubility of the compound in 10 % MeOH by UV/visible spectroscopy; in short: as §1
[14] = Solubility of the compound in 10 % PEG3350 by UV/visible spectroscopy; in short: as §1
[15] = Solubility of the compound in 2.5 % PEG5000 by UV/visible spectroscopy; in short: as §1
[16] = Solubility of the compound in 10 % glycerol by UV/visible spectroscopy; in short: as §1
[17] = Solubility of the compound in 5 % PEG3350 by UV/visible spectroscopy; in short: as §1
[18] = Solubility of the compound in 5 % glycerol by UV/visible spectroscopy; in short: as §1

- solubility [1]: > 100 µM
- solubility [2]: 10 µM (≈ 5.48 µg/mL)
- solubility [3]: 58 µM (≈ 31.8 µg/mL)
- solubility [4]: 82 µM (≈ 44.9 µg/mL)
- solubility [5]: 52 µM (≈ 28.5 µg/mL)
- solubility [6]: 37 µM (≈ 20.3 µg/mL)
- solubility [7]: 35 µM (≈ 19.2 µg/mL)
- solubility [8]: 15 µM (≈ 8.21 µg/mL)
- solubility [9]: 97 µM (≈ 53.1 µg/mL)
- solubility [10]: 33 µM (≈ 18.1 µg/mL)
- solubility [11]: 58 µM (≈ 31.8 µg/mL)
- solubility [12]: 79 µM (≈ 43.3 µg/mL)
- solubility [13]: 83 µM (≈ 45.5 µg/mL)
- solubility [14]: 96 µM (≈ 52.6 µg/mL)
- solubility [15]: 90 µM (≈ 49.3 µg/mL)
- solubility [16]: 28 µM (≈ 15.3 µg/mL)
- solubility [17]: 84 µM (≈ 46 µg/mL)
- solubility [18]: 19 µM (≈ 10.4 µg/mL)
Structure (SMILES): Cc1cc2occ(CN(C)CCN(C)Cc3cn(-c4cccc(C(F)(F)F)c4)c4ccccc34)c(=O)c2cc1C
